This note sets out measurements from ChEMBL document CHEMBL2203171, “The use of small molecule probes to study spatially separated stimulus-induced signaling pathways” (Bioorg Med Chem Lett, 2012).

Active and inactive are the calls of the source. No cut-off for these calls is given here.

For one test, the target named is T1, Inhibitor of nuclear factor kappa-B kinase subunit beta (Mus musculus) (UniProt O88351).
T1 sequence (whole entry): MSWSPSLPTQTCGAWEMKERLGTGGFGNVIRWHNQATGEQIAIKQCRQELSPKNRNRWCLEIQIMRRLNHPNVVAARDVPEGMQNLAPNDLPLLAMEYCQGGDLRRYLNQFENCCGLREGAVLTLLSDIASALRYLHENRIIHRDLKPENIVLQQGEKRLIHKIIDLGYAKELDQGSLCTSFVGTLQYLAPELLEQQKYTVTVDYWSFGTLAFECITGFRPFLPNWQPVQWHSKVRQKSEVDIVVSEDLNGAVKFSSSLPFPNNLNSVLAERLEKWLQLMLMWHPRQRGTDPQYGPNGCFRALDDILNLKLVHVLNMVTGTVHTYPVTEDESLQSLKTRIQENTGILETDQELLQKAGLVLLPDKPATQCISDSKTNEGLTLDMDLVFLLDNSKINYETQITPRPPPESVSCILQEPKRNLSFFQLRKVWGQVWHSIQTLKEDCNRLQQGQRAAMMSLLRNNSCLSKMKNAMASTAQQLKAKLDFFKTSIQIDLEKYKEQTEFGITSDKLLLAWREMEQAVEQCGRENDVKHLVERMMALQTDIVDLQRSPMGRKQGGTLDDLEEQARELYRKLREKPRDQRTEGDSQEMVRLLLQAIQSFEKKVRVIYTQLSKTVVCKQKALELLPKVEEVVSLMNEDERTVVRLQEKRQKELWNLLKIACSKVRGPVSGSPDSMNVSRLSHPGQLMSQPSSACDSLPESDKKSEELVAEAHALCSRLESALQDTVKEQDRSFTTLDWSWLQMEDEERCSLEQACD
Briefly: Inhibition of IKKbeta in C57BL/6 mouse BMDM cells assessed as inhibition of LPS-induced IkappaBalpha phosphorylation at 50 uM up to 90 mins by Western blot analysis. The format is cell-based. Background: Immunoblotting shows a protein as a band on a membrane.
On to `O=C(CCCCCCCC(=O)ON1C(=O)CCC1=O)Oc1ccc2cc(C(C(=O)NCc3ccccc3)N(C(=O)Cc3ccc4c(c3)OCO4)C3CC3)ccc2c1` (centres undefined), for which the “inhibition of IkappaBalpha phosphorylation (active/not active)” value was “Active”.
The same measure, in the same setting: under `O=C(CCCCCN1C(=O)CCC1=O)Oc1ccc2cc(C(C(=O)NCc3ccccc3)N(C(=O)Cc3ccc4c(c3)OCO4)C3CC3)ccc2c1` (centres undefined) stands “inactive”; under `O=C(CCCCCN1C(=O)C=CC1=O)Oc1ccc2cc(C(C(=O)NCc3ccccc3)N(C(=O)Cc3ccc4c(c3)OCO4)C3CC3)ccc2c1` (centres undefined), “Active”.

The target in another test is T2, Toll-like receptor 3 (Mus musculus) (UniProt Q99MB1).
T2 sequence (whole entry): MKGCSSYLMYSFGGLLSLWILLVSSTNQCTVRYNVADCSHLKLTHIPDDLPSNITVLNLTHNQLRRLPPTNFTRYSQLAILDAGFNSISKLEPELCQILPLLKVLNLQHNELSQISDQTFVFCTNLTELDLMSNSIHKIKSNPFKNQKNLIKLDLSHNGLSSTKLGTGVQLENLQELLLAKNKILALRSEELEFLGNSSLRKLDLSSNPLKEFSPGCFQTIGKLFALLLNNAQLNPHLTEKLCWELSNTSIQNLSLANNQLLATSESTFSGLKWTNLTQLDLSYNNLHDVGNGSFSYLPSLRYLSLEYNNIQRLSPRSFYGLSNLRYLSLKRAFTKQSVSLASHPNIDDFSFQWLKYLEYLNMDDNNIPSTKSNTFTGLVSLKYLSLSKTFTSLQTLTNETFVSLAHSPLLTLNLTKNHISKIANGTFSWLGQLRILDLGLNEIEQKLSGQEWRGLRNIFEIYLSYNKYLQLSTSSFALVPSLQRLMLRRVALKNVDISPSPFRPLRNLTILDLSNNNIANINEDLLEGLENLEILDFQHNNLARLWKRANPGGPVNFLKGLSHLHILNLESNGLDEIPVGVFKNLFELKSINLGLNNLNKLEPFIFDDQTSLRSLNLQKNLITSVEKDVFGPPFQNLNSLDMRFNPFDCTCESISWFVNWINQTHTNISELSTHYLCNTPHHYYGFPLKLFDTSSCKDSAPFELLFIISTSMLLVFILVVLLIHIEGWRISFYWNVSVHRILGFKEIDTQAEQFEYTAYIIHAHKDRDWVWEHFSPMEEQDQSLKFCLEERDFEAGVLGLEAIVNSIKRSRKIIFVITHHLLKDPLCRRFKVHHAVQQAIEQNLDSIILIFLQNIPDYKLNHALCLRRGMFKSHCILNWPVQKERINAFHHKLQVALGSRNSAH
The test can be described thus: Inhibition of TRIF recruitment to TLR3 in C57BL/6 mouse BMDM cells assessed as inhibition of pI:pC-induced IkappaBalpha degradation up to 90 mins by Western blot analysis. Format: cell-based. A digest of the protocol:
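Bone marrow macrophages from C57BL/6 mice, grown in 70% growth medium (DMEM, 10% FBS) plus 30% L929-conditioned medium and given fresh medium 12-14 h before stimulation. Stimuli: IL-1 40 ng/ml, HKSA ~10^8 cfu/ml, pI:pC 50 μg/ml or CpG 10 μg/ml, ± compound at 10 μM (final) added from a 200x DMSO stock. IκBα and p38 profiled by immunoblot. Three independent experiments, quantitated and normalized.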
On to `O=C(CCCCCCCC(=O)ON1C(=O)CCC1=O)Oc1ccc2cc(C(C(=O)NCc3ccccc3)N(C(=O)Cc3ccc4c(c3)OCO4)C3CC3)ccc2c1` (centres undefined), for which the inhibition result is “Active”.
On the same count and under the same terms, the entry for `O=C(CCCCCN1C(=O)CCC1=O)Oc1ccc2cc(C(C(=O)NCc3ccccc3)N(C(=O)Cc3ccc4c(c3)OCO4)C3CC3)ccc2c1` (centres undefined) is “Active”; for `O=C(CCCCCN1C(=O)C=CC1=O)Oc1ccc2cc(C(C(=O)NCc3ccccc3)N(C(=O)Cc3ccc4c(c3)OCO4)C3CC3)ccc2c1` (centres undefined) it is “Active”.

The target of a further test is T1, Inhibitor of nuclear factor kappa-B kinase subunit beta (Mus musculus). Briefly: Inhibition of IKKbeta in C57BL/6 mouse BMDM cells assessed as inhibition of TNFalpha-induced phosphorylation at 25 uM after 5 mins by Western blot analysis. Format: cell-based. In short, it runs like this: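 C57BL/6 marrow-derived macrophages were cultured in 70% growth medium/30% L929-conditioned medium and refreshed 12-14 h before stimulation. Stimuli were TNF 40 ng/ml or LPS 100 ng/ml, ± compound at 25 μM from a 200x DMSO stock. Western blots tracked IKK, p38, IκBα and phospho-RelA. Results from three independent experiments were quantitated and normalized.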
Regarding `O=C(CCCCCCCC(=O)ON1C(=O)CCC1=O)Oc1ccc2cc(C(C(=O)NCc3ccccc3)N(C(=O)Cc3ccc4c(c3)OCO4)C3CC3)ccc2c1` (centres undefined), the inhibition result is “inactive”.
Turning to `O=C(CCCCCN1C(=O)CCC1=O)Oc1ccc2cc(C(C(=O)NCc3ccccc3)N(C(=O)Cc3ccc4c(c3)OCO4)C3CC3)ccc2c1` (centres undefined), the inhibition entry was “inactive”.
Still for that read-out and setting: under `O=C(CCCCCN1C(=O)C=CC1=O)Oc1ccc2cc(C(C(=O)NCc3ccccc3)N(C(=O)Cc3ccc4c(c3)OCO4)C3CC3)ccc2c1` (centres undefined) stands “inactive”.
